According to ChEMBL document CHEMBL4513216, “Probing the Open Global Health Chemical Diversity Library for Multistage-Active Starting Points for Next-Generation Antimalarials” (ACS Infect Dis, 2020):

Assay: Toxicity liver stage against HepG2, at 10uM
Assay type: cell-based
Design: test concentration 10 uM, cell line HepG2-A16-CD81EGFP
Details: human, HepG2-A16-CD81EGFP cells; read-out: INHIBITION
Procedure, shortened: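 Uninfected HepG2-A16-CD81EGFP cells, 3 × 10^3 per well, 1536-well, plated on prespotted compound at 10 μM final, parasite-free screening media added to match infected plates; puromycin 10 μM positive, DMSO 0.5% negative; run in parallel with 48 h PbLuc assay at 37 °C, 5% CO2; viability by CellTiter-Glo luminescence, normalized to controls.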

Row | SMILES | cytotoxicity at 10 µM [%]
1 | Cc1cc(NC(C)c2csc(C)n2)n2nc(C)c(C)c2n1 (stereo not drawn) | 5.32
2 | CCCS(=O)(=O)N1CCOC2(CCCN(Cc3ccccn3)C2)C1 (stereo not drawn) | -0.58
3 | Cc1ccc2nc(CN3CCCCC3CCn3cccn3)cn2c1 (stereo not drawn) | 7.31
4 | CCC(C)CNCC1(S(C)(=O)=O)CCOCC1 (stereo not drawn) | -11.4
5 | Cc1nccc(N2CCC(=O)N(CC3CC3)C(C(C)C)C2)n1 (stereo not drawn) | -0.232
6 | Cc1ccc2nc(N3CCN(CC(=O)NC(C)C)CC3)cc(C)c2c1 | -14.7
7 | CN1CCC(N(C)CCC(=O)N2CCC(Oc3ccc(Cl)cc3)CC2)C1 (stereo not drawn) | 7.04
8 | COc1cccc2c1OCC(C(=O)NCCc1nc3c(s1)CCC3)C2 (stereo not drawn) | -39.6
9 | Cc1cc(C(=O)N2C[C@@H]3COC[C@]3(c3nnc(C(C)C)o3)C2)on1 | -2.52
10 | Cc1ncsc1CN1Cc2cn(C)nc2C(COCC2CC2)C1 (stereo not drawn) | -67.3
11 | Cc1cc(NC(=O)C(C)N2CCCN(c3nccs3)CC2)on1 (stereo not drawn) | 1.79
12 | c1ccc(C2CCCN(c3ncnc4c3CCNC4)CC2)cc1 (stereo not drawn) | 58.5
13 | COCCN1C[C@@H]2CN(c3cc(OC)ncn3)CCC[C@]2(C(=O)O)C1 | 4.26
14 | CC(C)CCC(=O)N1CCCC1c1nnc2n1CCCCC2 (stereo not drawn) | -8.88
15 | CCc1nc(CC(=O)N2CCC(C(=O)N3CCCCC3)CC2)cs1 | 4.92
16 | Fc1ccc(CN2CCCCC2Cn2cncn2)c2ncccc12 (stereo not drawn) | 6.95
17 | FC(F)(F)C1CCCn2c(CNCc3cccs3)nnc21 (stereo not drawn) | 3.79
18 | Cc1cc(N2CCC(O)(C(=O)O)CC2)nc2ccccc12 | -41.5
19 | CCn1cnnc1CNC(=O)N1CCN(c2ccc(OC)cc2)CC1 | -1.62
20 | Cc1cn2nc(N3CCN(Cc4c(C)noc4C)CC3)sc2n1 | -8.81
21 | COc1cn(-c2ccccc2)nc1C(=O)NCCCN1CCCC(C)C1 (stereo not drawn) | -11.1

Row | SMILES | cytotoxicity at 10 µM [%]
22 | CSc1ccccc1NC(=O)C1CN(C(=O)c2ccc3c(c2)OCO3)C1 | -12.3
23 | CCc1nc2n(n1)CC(NCC(=O)Nc1oc(C)c(C)c1C#N)CC2 (stereo not drawn) | -8.84
24 | Cc1ccc(N2CCCC(NCCS(C)(=O)=O)C2)nn1 (stereo not drawn) | -5.26
25 | CC1CN(C(=O)c2ccc(=O)n(C)c2)c2ccccc2NC1=O (stereo not drawn) | -2.09
26 | N#Cc1ccc(C(=O)N(Cc2ccncc2)C2CC2)cc1 | -8.53
27 | CCS(=O)(=O)N1CCc2onc(CNc3ncccn3)c2C1 | -0.748
28 | Cc1ccc(Sc2nccn(C)c2=O)cc1 | 4.8
29 | O=C(NC1CCC1)[C@@H]1C[C@@H]2CCN(Cc3ccncc3)C[C@H]2O1 | -22.5
30 | CC(C)(C)C(=O)NS(=O)(=O)c1ccc(F)cc1C(F)(F)F | -1.18
31 | Cc1nn(C(C)C)c2cnn(CC(=O)N3CCSCC3)c12 | 5.86
32 | CNC(=O)C1CCC(NC(=O)N(C)Cc2c(C)noc2C)CC1 (stereo not drawn) | -13.7
33 | Cc1nn(S(=O)(=O)c2ccc(Cl)cc2)c(C)c1C | 15.1
34 | CCN1CC2(CCC1=O)CCN(C(=O)c1ccc(C)cc1O)CC2 | -0.0198
35 | COc1c(CNCc2nnc3n2CCCCC3)c(C(C)C)nn1C | 11.5
36 | Cc1noc(C)c1C(=O)NCc1ccc(N2CCCCCC2)nc1 | 2.76
37 | CC(=O)N1CCN(C(=O)CNc2cccc(OC(F)F)c2C)CC1 | -11.4
38 | COCCNC(=O)Nc1ccc(F)c(C(N)=O)c1 | -6.46
39 | Fc1ccc(CNCCn2cccn2)c(Cl)c1 | -1.26
40 | Cc1ccc(C(O)CN2CCN(Cc3nccn3C)CC2)cc1C (stereo not drawn) | -37
41 | CCN(C)S(=O)(=O)N(CC)Cc1cccc(-c2ccncc2)c1 | -11.5
42 | Cc1nc(OCC(=O)N2CCCC2)cc(-n2cccn2)n1 | 3.99

Row | SMILES | cytotoxicity at 10 µM [%]
43 | Cc1cc(C)n(CC2CCCCN2C(=O)c2sccc2C#N)n1 (stereo not drawn) | -0.497
44 | Cc1ccc([C@@H]2CN(C(=O)c3cc(C)no3)C[C@H]2NC(=O)C2CC2)cc1 | -1.82
45 | COCc1nc2n(n1)CCCC2Nc1nc(C2CC2)ns1 (stereo not drawn) | 17
46 | COc1cccc2c1N(C(=O)c1ccc(C)nc1)CCC2 | 1.36
47 | c1ccc2nc(N3CCCC(Cn4cncn4)C3)cnc2c1 (stereo not drawn) | 5.46
48 | COc1ncccc1CN1Cc2nccn2CC(CN2CCCC2)C1 (stereo not drawn) | -103
49 | CN(C)C(=O)COCC1CN(Cc2cccs2)Cc2ncn(C)c21 (stereo not drawn) | 13.1
50 | O=C(CCCn1cncn1)N1CCCC1c1nc(-c2ccccc2)no1 (stereo not drawn) | 0.997
51 | O=C(CCCNC(=O)C1CCCO1)Nc1ccc(Cl)cc1 (stereo not drawn) | 13.2
52 | O=C(c1ccn(-c2cccc(F)c2)n1)N1CCN(CC2CC2)CC1 | -7.54
53 | Fc1ccc(CN2CCC3(CC2)CN(c2ccccn2)CCO3)cc1 | -0.359
54 | CC(=O)N1CCC(Oc2ccc(Cl)cn2)CC1 | -19.5
55 | CN(CCCNC(=O)C1CCc2cn[nH]c2C1)c1ccccc1 (stereo not drawn) | -5.19
56 | COc1ccc(Cc2nc3c([nH]2)CC(C)(C)CNC3=O)c(OC)c1 | -1.02
57 | COc1ccc([C@@H]2CN(Cc3ccncc3)C[C@H]2c2cc[nH]n2)cc1 | -4.96
58 | O=C(O)[C@@H]1CN(C(=O)CCC(F)(F)F)C[C@H]1c1ccncc1 | 0.108
59 | COCCc1nnc(NC(=O)CSCc2ccccc2)o1 | -3.75
60 | CN(C)c1nc(N)nc(CSCCC(=O)Nc2cccc(Cl)c2)n1 | 0.779
61 | COc1cccc(CNC(=O)c2ccccc2-n2cc(CN)cn2)c1 | -21
62 | NC1CCC(n2cc(C(=O)N[C@H]3CCCc4ccccc43)nn2)CC1 (stereo partly drawn) | -5.71
63 | O=C(NCC1CCCO1)c1nc2c(s1)CCCN2C(=O)C1CC1 (stereo not drawn) | -0.464

Row | SMILES | cytotoxicity at 10 µM [%]
64 | Cc1cnn(CC2CCCN2C(=O)c2ccc3cc[nH]c3c2)c1 (stereo not drawn) | 0.409
65 | CCN1CCN(C(=O)c2csnn2)c2ccccc21 | -1.46
66 | COCc1ccccc1C(=O)N1CCC(CNC(=O)OC(C)(C)C)C1 (stereo not drawn) | 10.1
67 | O=C(CN1CCCCC1)Nc1ncc(Br)cc1Br | -9.58
68 | Cc1c(C(=O)N2CCCN(S(C)(=O)=O)CC2)cnn1C | 17.2
69 | CN(Cc1ccsc1)C(=O)c1cccc(S(=O)(=O)NCC2CCCO2)c1 (stereo not drawn) | -13.8
70 | CNC(=O)N1CCN(C(=O)C(C)C)CC2(CC(=O)N(C)C2)C1 (stereo not drawn) | 7.43
71 | COCc1ccccc1CNC(=O)CN1CCC2(CCOC2)C1 (stereo not drawn) | -61
72 | CC(C)(O)CCc1cccc(C(=O)NCC2COCCO2)c1 (stereo not drawn) | -6.38
73 | CN1CCc2nc3c(c(N)c2C1)CCCN3C | 11.3
74 | COCCN1CCCn2cnc(CNC3CCCC3)c2C1 | 4.92
75 | COc1cccc(COCC(=O)N2CCCC(N3CCCC3)CC2)c1 (stereo not drawn) | -4.82
76 | CCCNC(=O)c1ccc(S(=O)(=O)NC2(COC)CCCC2)cc1 | -49.9
77 | CNc1cc(C2CN(Cc3cccnc3NC)CCO2)nc(C)n1 (stereo not drawn) | 2.93
78 | CNc1ncc(C(=O)N2CCCC(CO)(CCCOC)C2)cn1 (stereo not drawn) | -44.4
79 | Cc1occc1C(=O)N1CCC2(CC1)C(c1cnn(C)c1)CC(=O)N2C (stereo not drawn) | 5.66
80 | COc1cccc(CNCc2c(C)nc3sc(C)cn23)c1OC | 32.8
81 | O=C(NCc1c(F)cccc1F)C1CN(C(=O)c2cnccn2)C1 | -12.2
82 | O=C(NCCc1ccncc1)c1cccnc1OCC(F)(F)F | 5.03
83 | COCC(=O)N1CCc2[nH]c(=O)ccc2C1 | 4.11
